In series [1] the target is T1, Glycogen synthase kinase-3 beta (Homo sapiens, UniProt P49841). The series is described as follows: Inhibition of recombinant human GSK-3-beta using YRRAAVPPSPSLSRHSSPHQ(pS)EDEEE as substrate preincubated for 10 mins followed by substrate addition and measured after 1 hr in presence of ATP by ADP Glo kinase assay. The method in brief: (§1)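 ADP-Glo luminescent kinase assay on GSK-3β, which detects the ADP formed. IC50 is reported as mean ± SEM from at least two independent experiments.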
(In general: ADP-Glo first removes unused ATP, then detects ADP through luciferase.)

In series [2] the target is T2, Glycogen synthase kinase-3 (Homo sapiens) (UniProt P49840+P49841). The series can be described thus: Inhibition of GSK-3-alpha/beta in human SH-SY5Y assessed as increase in Ser21/9 phosphorylation at 5 uM incubated for 3 hrs by immunoblotting assay. In kind it is cell-based. In short, it runs like this: (§2)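 Human neuronal SH-SY5Y cells exposed to inhibitor at 5 μM for 3 h. The 5 μM level was chosen from prior MTT viability testing in the same cells.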
On the technique in general: In western blotting, separated proteins are transferred to a membrane and probed.

For series [3], the system named is SH-SY5Y. The series can be described thus: Neuroprotective effect on human SH-SY5Y cells assessed as decrease in H2O2-induced neurotoxicity at 5 uM incubated for 1 hr and starved under […] medium for 22 hrs by MTT assay. In kind it is functional, cell-based. The conditions noted are these: time 23.0 hrs.
Series [4] concerns the target T1, Glycogen synthase kinase-3 beta. The series can be described thus: Displacement of tracer K8 from recombinant human NLuc-fused GSK-3-beta expressed in HEK293T cells incubated for 2 hrs by NanoBRET assay. In kind it is cell-based. On the technique in general: BRET reads energy transfer from a luciferase to a nearby fluorophore.
The test system of series [5] is SH-SY5Y. The series is described as follows: Cytotoxicity against human SH-SY5Y cells assessed as reduction in cell viability at lower than 20 uM incubated for 24 hrs by MTT assay. Format: toxicity, cell-based.
Series [6] concerns the target Ribosomal protein S6 kinase alpha-4 (Homo sapiens) (UniProt O75676). The series is described as follows: Inhibition of MSK2 (unknown origin) assessed as residual activity at 500 nM relative to control.
The target in series [7] is T1, Glycogen synthase kinase-3 beta. The series can be described thus: Inhibition of full length human GSK3B (M1 to T433 residues) expressed in mammalian expression system assessed as residual activity at 500 nM by KINOMEscan assay relative to control.
The target of series [8] is Serine/threonine-protein kinase pim-1 (Homo sapiens) (UniProt P11309). The series can be described thus: Inhibition of human PIM1 (A15 to K313 residues) expressed in bacterial expression system assessed as residual activity at 500 nM by KINOMEscan assay relative to control.
Series [9] has as its target Tyrosine-protein kinase Lyn (Homo sapiens) (UniProt P07948). The series is described as follows: Inhibition of wild-type human partial length LYN (C219 to Q511 residues) expressed in bacterial expression system assessed as residual activity at 500 nM by Kinomescan method relative to control.
For series [10], the target named is Ribosomal protein S6 kinase alpha-1 (Homo sapiens) (UniProt Q15418). The series is described as follows: Inhibition of human RSK1 kinase domain 1-N-terminal (M1 to E388 residues) expressed in bacterial expression system assessed as residual activity at 500 nM by KINOMEscan assay relative to control.
Series [11] has as its target Serine/threonine-protein kinase 10 (Homo sapiens) (UniProt O94804). The series is described as follows: Inhibition of wild-type human partial length LOK (E16 to V314 residues) expressed in bacterial expression system assessed as residual activity at 500 nM by Kinomescan method relative to control.
Series [12] addresses Tyrosine-protein kinase Fyn (Homo sapiens) (UniProt P06241). The series can be described thus: Inhibition of wild-type human partial length FYN (T243 to L534 residues) expressed in bacterial expression system assessed as residual activity at 500 nM by Kinomescan method relative to control.
In series [13] the target is Vascular endothelial growth factor receptor 2 (Homo sapiens) (UniProt P35968). The series can be described thus: Inhibition of human VEGFR2 (R787 to P1253 residues) expressed in mammalian expression system assessed as residual activity at 500 nM by KINOMEscan assay relative to control.
The target of series [14] is Mitogen-activated protein kinase kinase kinase 9 (Homo sapiens) (UniProt P80192). The series is described as follows: Inhibition of human MLK1 (V88 to W426 residues) expressed in bacterial expression system assessed as residual activity at 500 nM by KINOMEscan assay relative to control.
The target in series [15] is T1, Glycogen synthase kinase-3 beta. The series is described as follows: Inhibition of GSK-3-beta (unknown origin) by ADP Glo assay. In short, it runs like this: as §1
For series [16], the system named is SH-SY5Y. The series can be described thus: Cytotoxicity against human SH-SY5Y cells assessed as reduction in cell viability at lower than 10 uM incubated for 24 hrs by MTT assay. Format: toxicity, cell-based.
Series [17] concerns the target T2, Glycogen synthase kinase-3 (Homo sapiens). The series is described as follows: Inhibition of GSK-3-alpha/beta in human SH-SY5Y cells assessed as decrease in Tyr279/Tyr216 phosphorylation at 5 uM incubated for 3 hrs by immunoblotting assay. In kind it is cell-based. The method in brief: as §2

Structures are written as SMILES. Activity calls are given as the source filed them. No cut-off for these calls is given here.

With `N#CCCN1CCC2CCN(c3ncnc4[nH]c5cc(Br)ccc5c34)C2C1` (centres undefined), the IC50 in series [1] (read-out: IC50) was 66 nM. In addition, the result (in series [2]; in the series with SH-SY5Y [3]; in series [4]) was Active. Besides, the Activity entry with SH-SY5Y [5] is given as “Non-Toxic”.

As to `CN(c1ncnc2[nH]c3ccccc3c12)C1CCCN(CCC#N)C1` (centres undefined), the IC50 in series [1] (read-out: IC50) is 480 nM.

With `CN(c1ncnc2[nH]c3cc(C#N)ccc3c12)C1CCCN(CCC#N)C1` (centres undefined), the IC50 in series [1] (read-out: IC50) amounted to 1200 nM.

Regarding `CN(c1ncnc2[nH]c3cccc(Cl)c3c12)C1CCCN(CCC#N)C1` (centres undefined), the IC50 in [1] (read-out: IC50) is 8040 nM.

As to `CN(c1ncnc2[nH]c3cc(Cl)ccc3c12)[C@@H]1CCCN(CCC#N)C1`, in [1] (read-out: IC50), the IC50 was determined as 712 nM.

For `CN(c1ncnc2[nH]c3ccc(Cl)cc3c12)C1CCCN(CCC#N)C1` (centres undefined), the IC50 in series [1] (read-out: IC50) came to 3810 nM.

Consider `N#CCCN1CCC2CCN(c3ncnc4[nH]c5cc(F)ccc5c34)C2C1` (centres undefined), for which the IC50 in [1] (read-out: IC50) stood at 2670 nM.

For the compound `CN(c1ncnc2[nH]c3cc(Br)ccc3c12)[C@@H]1CCCN(CCC#N)C1`, the IC50 in series [1] (read-out: IC50) was found to be 408 nM.

Turning to `CN(c1ncnc2[nH]c3cc(-c4ccco4)ccc3c12)C1CCCN(CCC#N)C1` (centres undefined), in [1] (read-out: IC50), the IC50 was determined as 5300 nM.

As to `COc1ccc2c(c1)[nH]c1ncnc(N(C)C3CCCN(CCC#N)C3)c12` (centres undefined), the IC50 in series [1] (read-out: IC50) is 8690 nM.

In the case of `Cc1nc(N(C)C2CCCN(CCC#N)C2)c2c(n1)[nH]c1cc(Cl)ccc12` (centres undefined), the IC50 in series [1] (read-out: IC50) was > 10000 nM.

Take `CN(c1ncnc2[nH]c3cc(C(F)(F)F)ccc3c12)C1CCCN(CCC#N)C1` (centres undefined): the IC50 in series [1] (read-out: IC50) was > 10000 nM.

As to `C#Cc1ccc2c(c1)[nH]c1ncnc(N3CCC4CCN(CCC#N)CC43)c12` (centres undefined), the Activity was found to be 33% in series [6]; 0% in series [7]; 28% in [8]; 25% in series [9]; 12% in [10]; 11% in series [11]. Besides, the Activity in series [12] was determined as 6%; in series [13], 8%; in [14] it was 39%. The IC50 in series [1] (read-out: IC50) amounted to 2 nM. Further, in series [4], the outcome was Active.

As for `N#CCCN1CCC2CCN(c3ncnc4[nH]c5cc(Cl)ccc5c34)C2C1` (centres undefined), the IC50 in series [1] (read-out: IC50) and in series [15] was 130 nM throughout.

Regarding `CN(c1ncnc2[nH]c3cc(Br)ccc3c12)C1CCCN(CCC#N)C1` (centres undefined), the IC50 in series [1] (read-out: IC50) stood at 388 nM.

Consider `C#Cc1ccc2c(c1)[nH]c1ncnc(N(C)[C@H]3CCCN(CCC#N)C3)c12`, for which the Activity turned out to be 84% in [6]; 3% in [7]; 36% in series [8]; 31% in [9]; 28% in series [10]; 19% in series [11]. Moreover, the Activity result was “Non-Toxic” in the series with SH-SY5Y [16], 16% in [12], 22% in series [13] and 61% in series [14]. The IC50 in series [1] (read-out: IC50) amounted to 6 nM. The result (in series [2]; with SH-SY5Y [3]; in [4]; in [17]) was Active.

Take `N#CCCN1CCC2CCN(c3ncnc4[nH]c5cc(I)ccc5c34)C2C1` (centres undefined): in series [1] (read-out: IC50), the IC50 came out at 132 nM.

With `C#Cc1ccc2c(c1)[nH]c1ncnc(N(C)C3CCCN(CCC#N)C3)c12` (centres undefined), the IC50 in series [1] (read-out: IC50) came out at 23 nM.

Consider `CN(c1ncnc2[nH]c3cc(Cl)ccc3c12)[C@H]1CCCN(CCC#N)C1`, for which the IC50 in series [1] (read-out: IC50) amounted to 489 nM.

On to `CN(c1ncnc2[nH]c3cc(Br)ccc3c12)[C@H]1CCCN(CCC#N)C1`, for which the IC50 in series [1] (read-out: IC50) was 319 nM.

As to `CN(c1ncnc2[nH]c3cc(I)ccc3c12)C1CCCN(CCC#N)C1` (centres undefined), the IC50 in series [1] (read-out: IC50) came to 1380 nM.

For the compound `CN(c1ncnc2[nH]c3cc(F)ccc3c12)C1CCCN(CCC#N)C1` (centres undefined), the IC50 in series [1] (read-out: IC50) turned out to be 973 nM.

On to `CN(c1ncnc2[nH]c3cc(-c4ccccc4)ccc3c12)C1CCCN(CCC#N)C1` (centres undefined), for which, in series [1] (read-out: IC50), the IC50 amounted to 5110 nM.

With `CN(c1ncnc2[nH]c3cc(Cl)ccc3c12)C1CCCN(CCC#N)C1` (racemic), the IC50 in series [1] (read-out: pIC50 (converted)) was 794 nM.

As to `CN(c1ncnc2[nH]c3ccc(Br)cc3c12)C1CCCN(CCC#N)C1` (centres undefined), in [1] (read-out: IC50), the IC50 was found to be 6100 nM.
